Sampled rows, rich in hits. Any-hit rate of the full collection: about 1.9%.
UHRF1 MBD2 ctr = blocks human UHRF1 binding to methylated DNA; UHRF1 binding to methylated oligo, TR-FRET; 0.75% of 370,000 active; inhibition, % at 4.4 µM; Q96T88; in the data active means inhibition above about 21%;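 further: UHRF1 SRA domain binding a hemimethylated CpG hairpin DNA probe; 0% = median of test compound wells and 100% = reference inhibitor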
Tn7 DDE FP = disrupts Tn7 cyclic peptide binding to fibrin D-Dimer-E complex | FP displacement of FITC-Tn7 peptide from fibrin DD(E); 0% = median of compound wells per plate | P02675 | AID 720508 | 0.13% of 370,000 active | inhibition, % at 8.3 µM;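 active means inhibition above the mean of compounds falling within the control limits plus 3 SD of them, cut at about 14% in these data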;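 further: 0% = plate median of compound wells and 100% = 10 µM Aha-Tn7 peptide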
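Test system – human fibrin DD(E) · Times – 10 min preincubation, 3 h with tracer, room temperature · Detection – fluorescence polarization of the labelled Tn7 tracer · Measure – percent inhibition normalized to high-control wells · Benchmarks – high control wells with 10 µM unlabelled Aha-Tn7 peptide (full inhibition) · Repeats – singlicate testing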
MBD2 inh = blocks human MBD2 binding to methylated DNA; Q9UBB5; TR-FRET, MBD2 binding to methylated oligonucleotide; inhibition, % at 4.4 µM; 0.31% of 370,000 active; AID 686964; in the data active means inhibition above about 13%
Target sequence (Q9UBB5 whole entry, looked up): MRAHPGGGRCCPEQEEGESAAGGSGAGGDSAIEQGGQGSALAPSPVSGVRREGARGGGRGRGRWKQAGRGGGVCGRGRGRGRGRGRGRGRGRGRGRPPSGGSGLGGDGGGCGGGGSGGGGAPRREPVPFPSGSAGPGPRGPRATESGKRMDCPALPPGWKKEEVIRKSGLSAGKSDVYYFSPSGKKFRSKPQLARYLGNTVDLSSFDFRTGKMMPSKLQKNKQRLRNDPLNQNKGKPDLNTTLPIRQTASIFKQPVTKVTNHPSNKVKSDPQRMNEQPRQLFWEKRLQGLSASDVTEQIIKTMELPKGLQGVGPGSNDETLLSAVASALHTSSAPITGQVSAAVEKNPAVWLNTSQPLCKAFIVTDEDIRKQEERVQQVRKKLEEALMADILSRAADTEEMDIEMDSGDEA
LEDGF integ inh = blocks HIV-1 LEDGF/p75-dependent DNA integration | inhibition, % at 3.7 µM | TR-FRET IN-LEDGF/p75 DNA integration, Eu/Cy5 | 0.64% of 370,000 active;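 active means inhibition above the screen-wide mean plus 3 SD, cut at about 13% in these data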;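 further: signal is the Cy5 over europium emission ratio at 671 and 618 nm; 0% = plate median of compound wells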
Tn6 DDE FP = disrupts Tn6 cyclic peptide binding to fibrin D-Dimer-E complex. Fibrin DD(E) TRITC-Tn6 fluorescence polarization displacement. inhibition, % at 8.3 µM. 0.21% of 370,000 active. AID 720509;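 active means inhibition above a per-campaign cutoff: mean of compounds within control limits plus 3 SD, cut at about 15% in these data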;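 further: 0% = median of all compound wells on the plate and 100% = blocking peptide control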
TDP2 inh = TDP2 (human) inhibition, absorbance primary screen. O95551. recombinant TDP2, T5PNP hydrolysis, p-nitrophenol absorbance 415 nm. inhibition, % at 12.8 µM. 0.34% of 370,000 active. AID 720702;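 active means inhibition above the mean of all tested compounds plus 3 SD, set per campaign, cut at about 25% in these data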;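 further: 0% = DMSO with enzyme and 100% = buffer with substrate but no TDP2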
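Material: recombinant human TDP2; quantity: TDP2 enzyme at 120 nM final; medium: Tris-HCl pH 7.5 with MgCl2; compound: single concentration, 12.8 µM nominal, with 1% DMSO; incubation: 2 h enzyme incubation at 37 °C; signal: epi absorbance; measure: percent inhibition; benchmarks: high control without enzyme, low control DMSO plus TDP2; repeats: singlicate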
IN multimer up = activates HIV-1 integrase multimerization in LEDGF counter-screen | activation, % at 7.7 µM | TR-FRET HIV-1 integrase multimerization, biochemical | shares compounds with LEDGF integ inh | AID 1053131 | 17% of 2,000 active; in the data active means activation above about 8.9%
TR-FRET interf = TR-FRET optical interference, LEDGF/p75 integration counter-screen; shares compounds with LEDGF integ inh; TR-FRET optical interference counterscreen, HIV-1 IN multimerization; inhibition, % at 7.7 µM; 2,000 tested, under 10 active; AID 1053135;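 active means inhibition above the mean over all tested compounds plus 3 SD, which no compound reached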;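 further: 0% = integrase with antibodies and DMSO and 100% = antibodies without integrase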
IN-LEDGF confirm = LEDGF/p75-dependent HIV-1 integration inhibition, confirmation; shares compounds with LEDGF integ inh; TR-FRET LEDGF/p75-dependent HIV-1 integration, biochemical; inhibition, % at 3.7 µM; 36% of 2,000 active; AID 1053136; in the data active means inhibition above about 14%
* hit, by the source's call; · = no result given.

SMILES	UHRF1 MBD2 ctr	Tn7 DDE FP	MBD2 inh	LEDGF integ inh	Tn6 DDE FP	TDP2 inh	IN multimer up	TR-FRET interf	IN-LEDGF confirm
Cc1ccc(-c2nc3ccc(C)cn3c2Cc2ccccc2C(F)(F)F)cc1	3.3	6.0	-2.2	3.6	1.1	1.3	·	·	·
CCn1c(SCC(=O)c2ccc(-c3ccccc3)cc2)nnc1-c1ccc(C(C)(C)C)cc1	4.0	-2.2	-2.9	0.5	-4.0	2.6	·	·	·
O=C(Cc1c[nH]c2ccccc12)Nc1ccc(Nc2ccncc2)cc1	-1.7	1.7	-2.1	1.2	-4.7	0.6	·	·	·
O=C(NCCN1CCCC1)C1CC(=O)N(C2CCCCC2)C1 (centres undefined)	0.0	3.0	-7.6	26.4*	6.2	3.8	-0.5	2.7	-4.5
Cc1ccnc(NS(=O)(=O)c2ccc(NC(=O)c3ccccc3F)cc2)n1	3.9	-2.4	-6.1	24.6*	0.3	5.3	0.6	-2.0	-3.2
CC1(C(=O)O)C=CCN1C(=O)c1ccccc1 (centres undefined)	5.2	2.3	-3.8	-2.3	3.8	-7.7	·	·	·
COc1ccc(NC(=O)CN2CCC(NC(=O)C3CCCCC3)CC2)c([N+](=O)[O-])c1	0.0	-3.1	-1.8	18.4*	8.7	12.0	-1.6	7.9	1.5
O=C1CC(c2ccco2)CC(O)=C1C=Nc1cc(Cl)ccc1O (centres undefined)	21.1*	2.6	3.7	34.3*	-4.3	-15.1	5.3	-18.9	15.6*
O=C1C2CCCN2C(=S)N1C1CCCCC1 (centres undefined)	1.1	-1.0	4.9	-5.6	-3.4	-3.5	·	·	·
CCOC(=O)C1=C[C@@H](C(C)(C)C)N(S(=O)(=O)c2ccc([N+](=O)[O-])cc2)[C@H]1c1ccccc1Cl	-1.4	-2.9	-4.3	1.3	-1.0	6.1	·	·	·
CC(O)(c1ccccc1)c1nc(-c2cccc(C(=O)O)c2)cs1 (centres undefined)	11.1	-1.0	4.7	0.3	-3.4	-9.2	·	·	·
C#CCN1CC(COCCCC)Oc2cccc(F)c2S1(=O)=O (centres undefined)	1.9	-0.8	-3.9	2.2	-9.6	-1.0	·	·	·
Oc1ccc(NC(=S)Nc2ccc(O)cc2)cc1	-5.3	1.9	-3.7	16.7*	9.0	20.1	5.5	-27.8	1.4
COc1ccc(C(=O)C2CCN(C(=O)c3ccc(OC)cc3)CC2)cc1	-1.6	4.5	2.5	1.5	1.4	10.9	·	·	·
O=C(CSc1nc2ccccc2[nH]1)NC1CCS(=O)(=O)C1 (centres undefined)	-0.8	1.6	0.3	37.0*	-0.2	3.8	0.3	-1.4	-7.6
CCOC(=O)c1cccc(NC(=O)CCNS(=O)(=O)c2ccc3c(c2)CCN3C(=O)CC)c1	-2.1	9.0	4.2	-0.6	2.3	5.1	·	·	·
COc1ccc(NS(=O)(=O)c2ccc3c(c2)[C@H]2C=CC[C@H]2[C@@H](c2ccc(C(=O)O)cc2)N3)cc1	20.0	0.7	4.8	51.9*	-9.8	1.7	26.4*	-93.9	58.1*
O=C1c2cccc3c2N(CCC3)C(=O)C1(F)c1ccccc1 (centres undefined)	-2.6	-2.2	-4.1	14.1*	-3.5	-11.4	-0.3	0.8	-6.3
O=C1c2cc(CO)cc(O)c2C(=O)c2c(O[C@@H]3OC(CO)[C@@H](O)[C@@H](O)[C@@H]3O)cccc21 (some centres undefined)	-3.5	-7.8	-7.2	3.5	-1.5	-13.1	·	·	·
O=C(O)/C(=C\c1ccco1)NC(=O)c1cccc2ccccc12	21.5*	2.7	12.7	29.3*	-0.5	4.4	3.3	-16.7	7.2
O=C1NC(=O)C2(CCCc3ccc([N+](=O)[O-])cc32)N1 (centres undefined)	-1.1	1.3	-2.5	2.0	-5.0	1.6	·	·	·
